For test [1], the target named is PD‐1/PD−L1 (Homo sapiens, UniProt Q9NZQ7). Nature of the test: Homogenous time-resolved fluorescence. The format is binding. The conditions noted are these: read-out: Measured IC50; HTRF PD-1/PD-L1 assay; mean±SD, n=2–3 in triplicate. The gist of the method: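 Competitive TR-FRET (HTRF) kit assay: PD-L1-6His-tag and PD-1-Ig, detected by anti-human IgG-Eu³⁺ cryptate and anti-6HIS-XL665 antibody. Test compounds plated per the kit instructions. Signal read on a multimode plate reader, and IC50 derived from the inhibition of PD-1/PD-L1 binding.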
PD‐1/PD−L1, sequence (Q9NZQ7 19-238 limits assumed): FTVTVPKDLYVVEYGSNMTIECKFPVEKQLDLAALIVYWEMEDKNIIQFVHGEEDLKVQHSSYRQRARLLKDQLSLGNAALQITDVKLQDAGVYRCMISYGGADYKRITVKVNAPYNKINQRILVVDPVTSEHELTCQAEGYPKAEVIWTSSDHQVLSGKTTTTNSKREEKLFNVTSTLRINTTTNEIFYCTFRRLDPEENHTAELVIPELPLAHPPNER
(In general: In TR-FRET formats the signal depends on donor and acceptor labels being close together.)

The subject of test [2] is PD−L1. The conditions noted are these: cited from earlier work.

Where two headings read alike, the source gives them in different places.

For the substance “Atezolizumab: therapeutic antibody targeting PD−L1”, the IC50 (usually the concentration needed to halve the response being measured) in test [1] was 2.25 ± 0.36 nM; in test [2] (read-out: Reported IC50, literature value) it was 3.83 nM.

“Cyclo(AcPhe−^mPhe−^mNle−^mGly−Asp−Val−^mPhe−Tyr−^mGly−Trp−Tyr−Leu−Cys)‐Gly−NH2 [BMS71]”: the IC50 in test [2] (read-out: reported IC50, reported value for BMS71) is 7 nM.
